The target of assay [1] is T1, Urease subunit alpha/Urease subunit beta (Helicobacter pylori (strain ATCC 700392 / 26695) (Campylobacterpylori), UniProt P69996). Put plainly: Inhibition of cell free Helicobacter pylori ATCC 43504 urease assessed as reduction in ammonia production by indophenol based Berthelot color reaction method. The procedure, abridged: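 H. pylori ATCC 43504 grown 24 h at 37 °C, microaerobic (5% O2, 10% CO2, 85% N2), in Brucella broth with 10% heat-inactivated horse serum. Cells (2.0 × 10⁸ CFU/mL) pelleted at 5000 g, 4 °C, washed twice in PBS pH 7.4, stored at −80 °C, then sonicated 60 s in water with protease inhibitors. Extract preincubated with compound 1.5 h at room temperature; ammonia measured by indophenol method.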

Assay [2] concerns the target T1, Urease subunit alpha/Urease subunit beta. The assay is described as follows: Inhibition of urease in intact Helicobacter pylori ATCC 43504 assessed as reduction in ammonia production by indophenol based Berthelot color reaction method. Summed up:
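H. pylori grown 24 h at 37 °C in Brucella broth with 10% heat-inactivated horse serum under microaerobic gas (5% O₂, 10% CO₂, 85% N₂). Cells harvested, washed twice in PBS pH 7.4, and resuspended to 4.0 × 10⁷ CFU/mL. Suspension pre-incubated with compound for 1.5 h at room temperature. Ammonia production measured by the indophenol (Berthelot) method.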

T1 sequence (P69996 whole entry): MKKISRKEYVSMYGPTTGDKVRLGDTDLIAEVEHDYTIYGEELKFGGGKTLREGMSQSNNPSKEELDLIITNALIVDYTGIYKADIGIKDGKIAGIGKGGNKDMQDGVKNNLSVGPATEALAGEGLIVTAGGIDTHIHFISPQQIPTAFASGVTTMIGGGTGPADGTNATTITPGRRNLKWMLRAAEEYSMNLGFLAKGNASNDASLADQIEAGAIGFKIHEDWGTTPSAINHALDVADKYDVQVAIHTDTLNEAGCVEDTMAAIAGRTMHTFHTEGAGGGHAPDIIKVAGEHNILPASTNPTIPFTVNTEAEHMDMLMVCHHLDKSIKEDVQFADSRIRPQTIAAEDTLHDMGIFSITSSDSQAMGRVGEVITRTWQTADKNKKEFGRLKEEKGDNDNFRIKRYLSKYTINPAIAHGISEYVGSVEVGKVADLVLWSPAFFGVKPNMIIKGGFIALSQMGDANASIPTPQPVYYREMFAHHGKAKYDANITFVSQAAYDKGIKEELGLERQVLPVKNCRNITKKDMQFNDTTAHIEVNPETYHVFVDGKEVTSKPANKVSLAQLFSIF
T1 sequence (P14916 whole entry, further chain): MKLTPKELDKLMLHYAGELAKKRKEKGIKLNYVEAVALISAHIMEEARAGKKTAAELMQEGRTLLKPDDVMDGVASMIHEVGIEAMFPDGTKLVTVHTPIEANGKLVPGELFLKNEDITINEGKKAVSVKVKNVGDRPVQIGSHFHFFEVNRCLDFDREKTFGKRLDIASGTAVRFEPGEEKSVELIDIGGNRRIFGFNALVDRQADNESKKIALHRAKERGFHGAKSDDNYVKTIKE

The term IC50 denotes the concentration needed to halve the response being measured. Consider `CCc1ccc(O)c(O)c1O`, for which, in assay [1], the IC50 turned out to be 34 µM.

With `CCCCCCCCc1ccc(O)c(O)c1`, the IC50 in assay [1] is 58 µM. For `Oc1ccc(CCc2cccc(Cl)c2)cc1O`, the figures for the IC50 in assay [2] and in assay [1] were 94.7 µM and 15.7 µM, respectively. With `Oc1ccc(CCc2cccc(Cl)c2)c(O)c1O`, the IC50 in assay [1] was 50 µM. The same measure, in the same setting: the same measure for `Oc1ccc(CCc2ccc(F)cc2)c(O)c1O`: 43 µM; for `CCCCc1ccc(O)c(O)c1O`: 79 µM.

Take `Oc1ccc(CCc2ccc(F)cc2)cc1O`: the IC50 in assay [2] stood at 32.4 µM; in assay [1] it was 6.2 µM. `CCCCCCCCCCc1ccc(O)c(O)c1O`: in assay [1], the IC50 came out at 124 µM.

With `CCc1ccc(O)c(O)c1`, the half-inhibitory concentration (IC50) in assay [2] is 17.3 µM; in assay [1], 4.9 µM. The like results for `CC(=O)NO` [ACETOHYDROXAMIC ACID] were, in that order, 101 µM and 17.2 µM. The corresponding values for `Oc1ccc(CCc2ccc(Cl)cc2)cc1O` are 50.1 µM and 8.3 µM. Turning to `COc1ccc(CCc2ccc(O)cc2)cc1OC`, in assay [1], the IC50 is 204 µM. Take `Oc1ccc(CCc2ccc(Br)cc2)c(O)c1O`: the IC50 in assay [1] amounted to 48 µM.

In the case of `Oc1ccc(CCc2ccc(O)c(O)c2O)cc1`, the IC50 in assay [1] was 32 µM. As to `CCCCCCCCCCCCCCc1ccc(O)c(O)c1O`, the IC50 in assay [1] worked out at 250 µM. Take `CCCCCCc1ccc(O)c(O)c1`: the IC50 in assay [2] came to 77.8 µM; in assay [1], 12.3 µM.

As to `COc1ccc(CCc2ccc(O)c(O)c2O)cc1OC`, the half-maximal inhibitory concentration (IC50) in assay [1] was determined as 71 µM. Same read-out and setting: the same measure for `CCCCCCc1ccc(O)c(O)c1O`: 91 µM; for `COc1ccc(CCc2cccc(Cl)c2)cc1OC`: 235 µM; for `CCCCCCCCCCCCc1ccc(O)c(O)c1O`: 168 µM. In the case of `Oc1ccc(CCc2ccc(Cl)cc2)c(O)c1O`, the IC50 in assay [1] amounted to 47 µM.

As for `Oc1ccc(CCc2cccc(Br)c2)cc1O`, the IC50 was 88.9 µM in assay [2] and 16.9 µM in assay [1].

With `CCOc1ccc(CCc2ccc(O)c(O)c2O)cc1OCC`, the IC50 in assay [1] stood at 69 µM.

Consider `Oc1ccc(CCc2ccc(O)c(O)c2)cc1`, for which the IC50 in assay [2] stood at 4.2 µM; in assay [1], 1.5 µM. For the compound `COc1ccc(CCc2ccc(Cl)cc2)cc1OC`, the IC50 in assay [1] worked out at 254 µM. Turning to `CCCCc1ccc(O)c(O)c1`, the IC50 in assay [2] was 38.1 µM; in assay [1], 7.9 µM. Turning to `COc1ccc(CCc2ccccc2O)cc1OC`, in assay [1], the IC50 was 227 µM. `Oc1ccc(CCc2cccc(Br)c2)c(O)c1O`: the IC50 in assay [1] came to 52 µM.

Regarding `COc1ccc(CCc2ccc(O)c(O)c2)cc1OC`, the IC50 in assay [1] turned out to be 22.7 µM. The same measure, in the same setting: the figure for `CCCCCCCCc1ccc(O)c(O)c1O` is 103 µM.

The values above are taken from ChEMBL document CHEMBL1275289, “The synthesis, structure and activity evaluation of pyrogallol and catechol derivatives as Helicobacter pylori urease inhibitors” (Eur J Med Chem, 2010).
